Assay outcomes deposited in PubChem by several laboratories.
ABCB6 inh MLPCN – blocks the human ABCB6 transporter. fluorescence ratio to DMSO, % at 10 µM. K562-ABCB6 porphyrin accumulation, flow cytometry, 1 h; hits give low values. actives 0.19% (n = 360,000). Q9NP58;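 active = fluorescence ratio to DMSO below 75%, the collection mean minus 3 SD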;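 note: signal is porphyrin accumulated inside mitochondria; 100% equals median channel fluorescence of DMSO control wells; lower ratio means ABCB6 inhibition with less porphyrin fluorescence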
iPSC survival up – increases survival of single human iPS cells. survival enhancement, % at 20 µM. actives 0.044% (n = 360,000). hiPSC single-cell survival, ATPlite luminescence; 100% = ROCK inhibitor wells, 0% = DMSO; in the data active = survival enhancement above about 18%;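 note: cells exposed to compounds for 16 hours before the ATP read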
SENP1 FRET inh – inhibitors of human SENP1 SUMO protease catalytic domain | Q9P0U3 | recombinant SENP1 catalytic domain, CyPet-SUMO1-YPet FRET cleavage | inhibition, % at 10 µM | actives 0.21% (n = 360,000);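 active = inhibition at least 30% at 10 µM, raw YFP signal under a set limit, fluorescence ratio 0.5 to 1.5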;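 note: 0% = enzyme with DMSO and 100% = no enzyme wells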
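Compound: 10 µM single point, 0.5% DMSO; Test system: hSENP1 catalytic domain, recombinant; Timing: 50 min reaction at room temperature; Technique: FRET, CFP and YFP emission; Control set: no-enzyme wells low, DMSO-plus-enzyme wells high control.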
FAS TE block – FAS thioesterase (human) inhibition. inhibition, % at 15 µM. AID 602261. actives 0.67% (n = 360,000). recombinant FAS-TE, OMFH fluorogenic substrate, fluorescence endpoint. P49327;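 active = compounds whose normalised, plate-corrected inhibition of enzyme fluorescence in the single-dose primary screen is 50% or more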;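 note: 0% = DMSO with enzyme and 100% = substrate without enzyme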
ABCB6 inh CP1 – human ABCB6 transporter inhibition | shares compounds with ABCB6 inh MLPCN | K562-ABCB6 porphyrin accumulation, flow cytometry, 1 h; hits give low values | ratio response (% of DMSO), % at 10 µM | 700 tested, under 10 active | AID 602430;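 active = repeat-averaged ratio response below 75% of DMSO, the collection mean minus 3 SD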;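 note: median porphyrin fluorescence at 575 nm with 488 nm excitation from mitochondria; lower ratio means less porphyrin signal so ABCB6 inhibition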
* = called active by the depositor. Shown are actives, neighbours in structure and some others; about 1.1% of the full set was active somewhere.

`CCOc1ccc(/C=C2\SC(=S)NC2=O)cc1OC` gave ABCB6 inh MLPCN 100, iPSC survival up -1, SENP1 FRET inh -12 and FAS TE block 3.
`Cn1nc(-c2ccccn2)nc2c(=O)n(C)c(=O)nc1-2` gave ABCB6 inh MLPCN 106, iPSC survival up 0, SENP1 FRET inh 33* and FAS TE block -1.
`COc1[nH]c(/N=C/c2ccccc2)c(C#N)c1C#N` gave ABCB6 inh MLPCN 98, iPSC survival up 3, SENP1 FRET inh 70* and FAS TE block -9.
`O=C1C2C3c4ccccc4C(c4ccccc43)[C@@H]2C(=O)N1c1nc(-c2ccccc2)cs1` (stereo partly drawn) gave ABCB6 inh MLPCN 98, iPSC survival up -3, SENP1 FRET inh 1 and FAS TE block 52*.
COc1ccc(OC)c(NC(=O)C(=O)N/N=C/c2ccccc2[N+](=O)[O-])c1 was read as ABCB6 inh MLPCN 103, iPSC survival up 3, SENP1 FRET inh 1 and FAS TE block 8.
Screening O=C(Nn1c(SCc2cccc([N+](=O)[O-])c2)nc2ccccc2c1=O)c1ccccc1 returned ABCB6 inh MLPCN 98, iPSC survival up -1, SENP1 FRET inh 4 and FAS TE block 41.
Screening CC(=O)Nc1ccc(OC(=O)c2c(-c3ccccc3Cl)noc2C)cc1 returned ABCB6 inh MLPCN 70*, iPSC survival up 1, SENP1 FRET inh 1, FAS TE block -4 and ABCB6 inh CP1 99.
CC(C)CCNC(=O)c1onc(CSc2ccc(F)cc2)c1C(=O)NCCC(C)C was read as ABCB6 inh MLPCN 102, iPSC survival up 21*, SENP1 FRET inh 2 and FAS TE block 24.
For CC(=NCCc1ccccc1)C1=C(O)CCC1=O the results were ABCB6 inh MLPCN 89, iPSC survival up 2, SENP1 FRET inh 2 and FAS TE block -11.
For CC(C)COP(=O)(OCC(C)C)C(O)c1ccc(N(C)C)cc1 (stereo not drawn) the results were ABCB6 inh MLPCN 94, iPSC survival up 1, SENP1 FRET inh 0 and FAS TE block -3.
For CC(=O)Nc1ccc(NC2=Nc3ccccc3N3C2=Nc2c(c(C)nn2-c2ccccc2)C3c2ccccc2)cc1 (stereo not drawn) the results were ABCB6 inh MLPCN 90, iPSC survival up -1, SENP1 FRET inh -22 and FAS TE block 46.
Screening Clc1ccc(N=c2ssnc2Cl)nc1 returned ABCB6 inh MLPCN 99, iPSC survival up -1, SENP1 FRET inh 32* and FAS TE block -2.
For CC(=O)NN1C(=O)/C(=C\c2ccc(Br)o2)SC1=S the results were ABCB6 inh MLPCN 125, iPSC survival up -1, SENP1 FRET inh 55* and FAS TE block -8.
Screening COc1ccccc1C(=O)Nc1cc(-c2ccc(C)cc2)no1 returned ABCB6 inh MLPCN 69*, iPSC survival up 0, SENP1 FRET inh 0, FAS TE block 22 and ABCB6 inh CP1 97.
`COc1cccc(CNC(=O)N[C@@H](CC(C)C)C(=O)O)c1` gave ABCB6 inh MLPCN 63*, iPSC survival up -4, SENP1 FRET inh -2 and FAS TE block -4.
For COc1cccc(-n2c([S-])c(C(=O)Nc3ccc(S(=O)(=O)N4CCOCC4)cc3)[n+]3cc(C(N)=O)ccc23)c1 the results were ABCB6 inh MLPCN 92, iPSC survival up 0, SENP1 FRET inh -23 and FAS TE block -1.
For N#Cc1nn(-c2ccccc2)nc1N1CCCCC1 the results were ABCB6 inh MLPCN 69*, iPSC survival up -1, SENP1 FRET inh 1, FAS TE block 23 and ABCB6 inh CP1 95.
CN(Cc1ccc(C(C)(C)C)cc1)C(=O)c1ccc2c(c1)OCO2 was read as ABCB6 inh MLPCN 96, iPSC survival up 0, SENP1 FRET inh 2 and FAS TE block 15.
Screening COc1ccccc1C(=O)COC(=O)CNS(=O)(=O)c1ccc(C)c(C)c1 returned ABCB6 inh MLPCN 101, iPSC survival up 0, SENP1 FRET inh 2 and FAS TE block 3.
`COc1c(OC(C)=O)c(=O)n2c3ccccc3c3ccnc1c32` gave ABCB6 inh MLPCN 97, iPSC survival up -2, SENP1 FRET inh 69* and FAS TE block -2.
